TAAR1 antag = human TAAR1 antagonism; Q96RJ0; CHO RD-HGA16 TAAR1, Fluo-8 calcium fluorescence, antagonist; inhibition, % at 3 µM; hit rate 1.5% among 360,000; AID 624466;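 active = inhibition above a per-plate cutoff, the mean inhibition of test compounds on that plate plus 3 SD, cut at about 49% in these data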;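 also: 0% = DMSO plus EC80 beta-PEA response and 100% = DMSO alone without agonist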
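Test system: hTAAR1-expressing CHO RD-HGA16 cells, Gα16-coupled; Probe or stimulus: EC80 β-phenethylamine stimulus; Compound dosing: single nominal final test compound concentration of 3 µM; Timing: 140 s kinetic read after compound, 140 s after agonist; Signal: Fluo-8 calcium-sensitive fluorescence; Measure: % inhibition of agonist calcium response; Controls: DMSO and EC80 PEA controls.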
GPR7 antag = blocks human GPR7 receptor signaling. P48145. hit rate 1.1% among 290,000. inhibition, % at 4.4 µM. AID 1861. GPR7-expressing cells, fluorescence antagonist assay; in the data active = inhibition above about 16%, passing the limit was not always enough;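 also: cells stimulated with the agonist NPW; 0% = agonist with vehicle and 100% = vehicle without agonist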
LANA-H2A inh = blocks KSHV LANA binding to histone H2A/H2B | cell-free LANA-H2A/H2B peptide, fluorescence polarization | inhibition, % (test concentration not listed) | hit rate 0.6% among 320,000; in the data active = inhibition mostly above about 10%, no sharp cut-off; inactive = mostly below about 6.7%
TRPML3 ag = activates the human TRPML3 channel. Q8TDD5. HEK293 TRPML3-YFP, Fluo-8 calcium fluorescence; 100% = the carbachol control signal. activation, % at 3 µM. hit rate 0.29% among 220,000. AID 1448;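 active = activation above its plate's cutoff, the mean activation of the plate's test wells plus 3 SD, cut at about 12% in these data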;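 also: 0% = DMSO only wells and 100% = carbachol wells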
Target sequence (Q8TDD5 whole entry, looked up): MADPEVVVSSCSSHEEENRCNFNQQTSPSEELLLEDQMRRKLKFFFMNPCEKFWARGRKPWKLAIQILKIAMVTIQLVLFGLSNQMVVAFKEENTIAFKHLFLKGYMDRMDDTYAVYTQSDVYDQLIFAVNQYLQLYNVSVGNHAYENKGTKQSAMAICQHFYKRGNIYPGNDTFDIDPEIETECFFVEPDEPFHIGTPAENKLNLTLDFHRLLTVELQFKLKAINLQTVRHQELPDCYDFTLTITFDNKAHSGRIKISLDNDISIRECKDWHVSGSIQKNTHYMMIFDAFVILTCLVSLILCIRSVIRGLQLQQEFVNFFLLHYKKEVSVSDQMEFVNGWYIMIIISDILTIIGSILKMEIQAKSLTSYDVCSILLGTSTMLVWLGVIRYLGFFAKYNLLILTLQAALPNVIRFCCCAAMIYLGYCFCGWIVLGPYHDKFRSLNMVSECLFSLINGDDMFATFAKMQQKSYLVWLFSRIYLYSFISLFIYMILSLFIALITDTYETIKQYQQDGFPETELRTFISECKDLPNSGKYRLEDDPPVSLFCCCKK
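Test system: TRPML3-YFP stable HEK293 cells. Doses: single point at 3 µM. Incubation: dye loading 1 h 37 °C then 30 min ambient, 125 s read. Signal: Fluo-8 calcium dye fluorescence, ex 470-495, em 515-575 nm. Measure: percent activation from peak-to-basal fluorescence ratio, scaled between DMSO and carbachol.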
TRPN1 ag = activates the zebrafish TRPN1 channel. hit rate 0.18% among 220,000. HEK293 zebrafish TRPN1-YFP, Fluo-8 calcium fluorescence; 100% = response to 87 µM carbachol. activation, % at 3 µM. AID 1424;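 active = activation above its plate's cutoff, the mean activation of test wells on that plate plus 3 SD, cut at about 19% in these data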;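 also: 0% = DMSO alone and 100% = 87 µM carbachol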
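Assay system: Zebrafish TRPN1-YFP in HEK293 cells | Incubation: Dye loading 1 h at 37 °C, then 30 min room temperature | Measured by: Kinetic Fluo-8 fluorescence, ex 470-495, em 515-575 nm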
TAAR1 agonist = agonists of human TAAR1. Q96RJ0. CHO RD-HGA16 TAAR1, Fluo-8 calcium fluorescence; vehicle wells 0%, saturating PEA agonist 100%. activation, % at 3 µM. hit rate 0.99% among 360,000;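 active = activation above the mean activation of all test compounds in the run plus 3 SD, cut at about 38% in these data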
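System: CHO-derived RD-HGA16 cells with stable Gα16 and human TAAR1 / Times: 17-24 h plating, Fluo-8 75 min 37 °C, 30 min RT / Technique: calcium-sensitive Fluo-8 signal, excitation 470-495, emission 515-575 nm / Measure: % activation relative to PEA EC100 response / Benchmarks: DMSO and PEA EC100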
GPR7 antag conf = confirmation of human GPR7 antagonists; shares compounds with GPR7 antag; GPR7-expressing cells, calcium fluorescence antagonist mode; inhibition, % at 4.4 µM; hit rate 52% among 2,400; AID 1952; in the data active = inhibition above about 24%;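 also: stimulated with the GPR7 agonist NPW; 0% = agonist plus vehicle and 100% = vehicle alone without agonist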
MCHR1 antag = antagonizes human MCHR1, a GPR7 antagonist counter-screen; shares compounds with GPR7 antag; MCHR1-expressing cells, fluorescence antagonist assay; inhibition, % at 4.4 µM; hit rate 62% among 2,400; AID 2148; in the data active = inhibition above about 22%;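 also: 0% = vehicle with agonist and 100% = vehicle without agonist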
Active calls of the source: *; nt = no result shown; ! = a repeat was not active. Most compounds without a hit are left out; they make up all but 3.4% or so of the library.

SMILES | TAAR1 antag | GPR7 antag | LANA-H2A inh | TRPML3 ag | TRPN1 ag | TAAR1 agonist | GPR7 antag conf | MCHR1 antag
COc1ccc(C(=O)NCc2ccc3c(c2)cc(C)n3C)cc1 | -27 | 23* | 1 | 0 | -2 | 4 | 5 | 4
CCOC(=O)c1sc(NC(=O)Nc2ccc(Cl)cc2)cc1C | 82* | 35* | -2 | 4 | 18 | 13 | 63* | 72*
Cc1ccc(C(=O)C[n+]2cc(-c3ccc(C)cc3)n3c2CCCCC3)cc1 | 3 | 60* | 7 | -1 | -2 | 14 | 32* | 50*
O=C(Nc1cccc(Cl)c1)Nc1cccc(Cl)c1 | 42 | 21* | -3 | 5 | 10 | 15 | 46* | 64*
Cc1ccccc1C(=O)N[C@H](C(=O)N1CCC[C@H]1C(=O)NC1CCCC1)c1ccccc1 | 8 | nt | nt | nt | nt | 2 | nt | nt
CC(NCCCOc1cccc2ccccc12)c1ccccc1 (stereo not given) | 36 | 25* | 2 | nt | nt | 45* | 57* | 50*
O=S1(=O)N[C@@H](Cc2ccccc2)COc2cccc(N3CCCC3)c21 | 4 | nt | nt | nt | nt | 8 | nt | nt
CCn1c(SCCOc2ccc(Cl)cc2)nnc1-c1cccs1 | 6 | 29* | 10 | -1 | -2 | 1 | 9 | 31*
CNC(=O)C1Cc2c(-c3ccccc3Oc3ccccc3)ccnc2O1 (stereo not given) | -10 | nt | nt | nt | nt | 4 | nt | nt
CC(C(=O)Nc1nccs1)c1ccc([N+](=O)[O-])cc1 (stereo not given) | 9 | 37* | -14 | 4 | 5 | 33 | 18 | 10
CC(C)OC(=O)CN1CCN(S(=O)(=O)c2cc(Cl)ccc2Cl)CC1 | 3 | 27* | -2 | 0 | 3 | 6 | 5 | -4
FC(F)Sc1ccc(N=C2NN=C(c3ccc4c(c3)OCCO4)CS2)cc1 | -4 | -4 | 5 | 0 | 0 | 4 | nt | nt
Cc1cccc(CCNC(=O)CCc2nc(-c3ccccc3F)no2)c1 | -8 | 17 | -4 | -1 | -1 | 17 | nt | nt
COc1ccc(CNC(=O)N(C)C[C@@H]2OCc3ccccc3-c3c(n(C)c4ccccc34)C(=O)N([C@@H](C)CO)C[C@@H]2C)cc1 | -22 | nt | nt | nt | nt | 0 | nt | nt
CC(=O)c1c(C)n(-c2ccc(Cl)cc2)c2ccc(O)cc12 | 18 | 17 | -1 | nt | nt | 1 | nt | nt
CN(C)C(=S)NC(=S)Nc1ccc2ccccc2c1 | 19 | nt | nt | nt | nt | 3 | nt | nt
O=C(CSc1nnc(Cc2cccs2)n1Cc1ccco1)Nc1cccc(Cl)c1 | 18 | 21* | 4 | 0 | 0 | 10 | 25* | 33*
O=C(CCNC(=O)c1ccco1)Nc1ccc(OC(F)F)c(Cl)c1 | -1 | -12 | -1 | nt | nt | 0 | nt | nt
CCn1nc(C)c(CN2CCC(C(=O)Nc3cccc(-c4cccc(Cl)c4)c3)CC2)c1C | -10 | 26* | 1 | nt | nt | 17 | 19 | 51*
CC[n+]1c(/C=C/N(C)c2ccccc2)n(-c2ccccc2)c2ccc(-c3nc4ccccc4s3)cc21 | nt | 84* | -9 | nt | nt | nt | 95* | 89*
C/C(=N\NC(=O)C1CCCC1)c1ccc(Cl)cc1 | -20 | -10 | -1 | nt | nt | 0 | nt | nt
O=c1[nH]c(C2CCN(S(=O)(=O)c3ccccc3)CC2)nc2c1nnn2Cc1cccc(Cl)c1 | -12 | 25* | 5 | nt | nt | 5 | 8 | -8
Cc1cc(=O)oc2cc(OCc3nnc(-c4ccccc4Br)o3)ccc12 | 22 | 31* | 6 | 1 | 0 | 43* | 17 | 25*
CCCCNC(=O)c1nc(C2CCN(S(=O)(=O)c3ccc(S(C)(=O)=O)cc3)CC2)oc1-c1ccccc1 | -17 | nt | nt | nt | nt | 1 | nt | nt
COc1cccc(NC(=O)CN2CCN(S(=O)(=O)c3ccc(C(C)C)cc3)CC2)c1 | 10 | 35* | 2 | 0 | -1 | 4 | 38* | 29*
SMILES | TAAR1 antag | GPR7 antag | LANA-H2A inh | TRPML3 ag | TRPN1 ag | TAAR1 agonist | GPR7 antag conf | MCHR1 antag
CC(=O)Oc1c(-c2ccco2)oc2ccccc2c1=O | -5 | -11 | -4 | 2 | 3 | 0 | nt | nt
C[C@@H]1ON(C)[C@H]2C[C@H]3c4cc(N5CCOCC5)ccc4CCN3C(=O)[C@@H]12 | -10 | nt | nt | nt | nt | 1 | nt | nt
COc1cc(Cl)c(CN2CCC(CO)(CCOc3ccccc3)CC2)cc1OC | -20 | 3 | -1 | nt | nt | 18 | nt | nt
N/C(=N\OS(=O)(=O)c1ccccc1)c1ccncc1 | 8 | -13 | 6 | 0 | 1 | 4 | nt | nt
CC(=O)O[C@@H]1C[C@H]2C(C)(C)C(=O)C=C[C@]2(C)[C@H]2CC[C@@]3(C)[C@H](c4ccoc4)OC(=O)[C@H]4O[C@]43[C@@]21C | 20 | 28* | 1 | 4 | 10 | 21 | 42* | 18
CCCC(=O)OC[C@H]1CN([C@H](C)c2ccccc2)S(=O)(=O)c2c(F)cccc2O1 | 9 | nt | nt | nt | nt | -1 | nt | nt
CCOC(=O)N1CN(C(=O)OCC)CN(C(=O)OCC)C1 | -2 | 18* | -9 | 0 | 0 | 4 | -12 | -7
CCCCNCCOc1ccccc1-c1ccccc1 | -14 | 22* | -3 | 1 | -2 | 8 | 27* | 29*
N#CC1=C(N)Oc2cc(N)ccc2C1c1ccc(F)cc1F (stereo not given) | -4 | 34* | -13 | nt | nt | 12 | 9 | 21
O=C1COc2ccc(C(=O)COC(=O)c3ccc4ccccc4n3)cc2N1 | 30 | -5 | -2 | 1 | 3 | 4 | nt | nt
Cc1cc(C)nc(N2CCC(C(=O)Nc3ccc4c(c3)OCO4)CC2)n1 | -17 | -5 | 3 | -1 | 1 | 0 | nt | nt
O=C(CN1CCN(S(=O)(=O)c2ccc(Br)cc2)CC1)Nc1ccc(F)cc1 | -1 | 30* | -3 | 0 | 1 | 7 | 39* | 26*
O=C(c1cccc(Cl)c1)N1CCN(C2CCCCC2)CC1 | -21 | 50* | 2 | nt | nt | 2 | 5 | -2
Cc1cc(F)ccc1NC(=O)CCc1ccc(S(=O)(=O)N2CCOCC2)cc1 | -8 | nt | 8 | nt | nt | 7 | nt | nt
CC(Sc1nnc(C2CC2)n1C1CC1)C(=O)c1ccc(F)cc1 (stereo not given) | -11 | nt | 1 | nt | nt | 8 | nt | nt
O=S(=O)(c1ccc(NC(=S)NC23CC4CC(CC(C4)C2)C3)cc1)N1CCCCC1 | 8 | nt | nt | nt | nt | 6 | nt | nt

Screening data: PubChem BioAssay, several laboratories
